About 960 (0.37%) of roughly 260,000 compounds were called active. Many of the other results were omitted from the sample, so actives are more common in it than they were. Unmarked numbers belong to inactive results.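 How the source made its calls: active means mean E-selectin-positive cell signal at least 10% of the positive control, reached in at least 60% of replicates, without over 20% cell loss; inconclusive means no rule given, readout overlaps actives, possibly toxicity-flagged; inactive means the rest, including those meeting only one limit.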

Sequence of E-selectin (Homo sapiens) (P16581 whole entry, looked up): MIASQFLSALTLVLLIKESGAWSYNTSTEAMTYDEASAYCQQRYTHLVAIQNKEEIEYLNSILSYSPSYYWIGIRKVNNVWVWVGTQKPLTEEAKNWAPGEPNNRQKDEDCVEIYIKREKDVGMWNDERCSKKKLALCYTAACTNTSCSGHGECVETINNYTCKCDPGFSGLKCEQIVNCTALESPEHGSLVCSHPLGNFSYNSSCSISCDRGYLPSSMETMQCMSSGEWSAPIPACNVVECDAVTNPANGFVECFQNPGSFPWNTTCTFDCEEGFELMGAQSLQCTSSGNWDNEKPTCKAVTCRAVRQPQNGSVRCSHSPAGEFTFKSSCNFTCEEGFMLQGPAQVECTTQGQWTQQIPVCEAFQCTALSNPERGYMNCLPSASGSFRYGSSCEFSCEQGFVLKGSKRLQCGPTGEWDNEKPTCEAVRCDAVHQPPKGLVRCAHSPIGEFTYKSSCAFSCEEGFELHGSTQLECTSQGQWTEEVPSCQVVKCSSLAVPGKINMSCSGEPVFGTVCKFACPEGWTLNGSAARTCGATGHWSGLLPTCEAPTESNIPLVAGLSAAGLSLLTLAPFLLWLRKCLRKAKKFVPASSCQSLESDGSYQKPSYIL

This assay deals with E-selectin (Homo sapiens) (UniProt P16581). Put plainly: inducers of endothelial E-selectin expression – imaging, HUVEC, immunofluorescence imaging, single point, primary screen (AID 686992).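 Further: signal is the percent of cells scored E-selectin positive by PE staining.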 The settings on record: at 7.58 µM, hits give high values, normalized: neutral wells 0, TNF-alpha wells 100. Summed up:
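assay system = HUVEC, human umbilical vein endothelial cells | input = 3,000 HUVEC seeded per well | medium = EGM-2 growth medium on 0.1% gelatin-coated wells | dosing = one compound dose added by pin transfer | signal = immunofluorescence imaging | read-out basis = % PE-positive cells | control set = TNF-alpha, DMSO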
For the compound `CCC(=O)Nc1ccc2c(c1)C(=O)N(C)[C@@H]1CC[C@@H](CC(=O)NCCN3CCCCC3)O[C@@H]1CO2`, the activation was -0.0795%.

Take `Cn1c(Nc2ccc(F)cc2)nc2cc(-c3ccsc3)sc2c1=O`: the activation is 0.0175%.

On to `C[C@H](CO)N1C[C@H](C)[C@H](CN(C)S(=O)(=O)c2ccccc2)Oc2c(NC(=O)Nc3ccccc3)cccc2C1=O`, for which the activation was 392% (active).

Turning to `C[C@@H]1CN([C@@H](C)CO)C(=O)Cc2cc(NC(=O)NC3CCCCC3)ccc2O[C@H]1CN(C)C(=O)Nc1ccc(C(F)(F)F)cc1`, the activation is 0.389%.

`COc1ccc(-c2nnc3n2CCCCC3)cc1`: the activation is 31.2% (active).

Consider `CC(C)(C)OC(=O)N[C@H](C(=O)OC(C)(C)C)c1ccc(Br)cc1`, for which the activation was 0.0795%.

Regarding `O=C(O)C1CCC(CNS(=O)(=O)c2ccc(Br)cc2)CC1` (stereo unspecified), the activation is -0.071%.

As to `COc1cccc(-c2ccc3c(c2)N(Cc2ccccc2OC)C(=O)C(C)S3)c1` (stereo unspecified), the activation is -0.102%.

In the case of `CSc1ccc(CN2CCC2(C)C(=O)NCc2ccccc2Br)cc1` (stereo unspecified), the activation is -0.129%.

Consider `Cc1ccccc1-c1csc(C(O)c2cccc(Cl)c2)n1` (stereo unspecified), for which the activation is 0.0645%.

With `Cc1[nH]nc2c1C(c1ccc(Br)cc1)NC2=O` (stereo unspecified), the activation is -0.228%.

`Cc1ccc(S(=O)(=O)N2CCN(C(=O)Cc3sc(C)nc3-c3ccc(F)cc3)CC2)c(C)c1`: the activation was 62.2% (active).

Consider `COc1ccc(C2=NN(C(=O)c3cccnc3)C(c3ccccc3)C2)cc1` (stereo unspecified), for which the activation was -2.28%.

As to `CC(C)C[C@H]1CN([C@@H](Cc2ccccc2)CN2CCC[C@@H]2CN2C(=O)C(=O)NC[C@@H]2Cc2ccc(O)cc2)C(=O)C(=O)N1CCc1ccccc1`, the activation was 9.99%.

`COc1ccc(CCN2C(=O)N(c3ccc(OC)cc3)C(=O)C2CC(=O)Nc2ccc(OC)cc2)cc1` (stereo unspecified): the activation is 4.19%.

As for `C[C@H](CO)N1C[C@H](C)[C@H](CN(C)C(=O)Nc2ccc(F)cc2)Oc2c(NC(=O)c3cnccn3)cccc2C1=O`, the activation was 0.893%.

Take `Cc1ccc(Nc2nc(-c3sc(NC(=O)c4ccccc4)nc3C)cs2)cc1`: the activation is 0.138%.

Turning to `C[C@H](CO)N1C[C@H](C)[C@@H](CN(C)S(=O)(=O)c2ccc([N+](=O)[O-])cc2)OCc2ccccc2-c2c(n(C)c3ccccc23)C1=O`, the activation is 0.251%.

In the case of `CO[C@H]1CN(C)C(=O)c2ccc(NC(=O)CC(F)(F)F)cc2OC[C@H](C)N(C(=O)C2CC2)C[C@H]1C`, the activation was -0.112%.

Take `O=C(C[C@@H]1C[C@H]2c3cc(NC(=O)NC4CCCC4)ccc3O[C@H]2[C@@H](CO)O1)NC1CCCCC1`: the activation was 0.37%.

`C/C=C/c1cnc2c(c1)C(=O)N([C@@H](C)CO)C[C@H](C)[C@@H](CN(C)C(=O)C1CC1)O2`: the activation was 0.382%.

In the case of `COc1ccc(S(=O)(=O)N(C)C[C@H]2Oc3ccc(NC(=O)Nc4c(C)noc4C)cc3C(=O)N([C@@H](C)CO)C[C@@H]2C)cc1`, the activation was 43.2% (active).

Consider `O=C(Nc1ccc(S(=O)(=O)N2CCCCC2)cc1)C1CC(=O)N(c2ccc(F)cc2)C1` (stereo unspecified), for which the activation is -0.119%.

In the case of `CC(Sc1ccc(S(=O)(=O)N2CCN(C)CC2)cn1)C(=O)NC1CCCC(C)C1C` (stereo unspecified), the activation was -0.0545%.

In the case of `C[C@@H]1CN([C@H](C)CO)C(=O)c2c(c3ccccc3n2C)-c2ccccc2CO[C@@H]1CN(C)Cc1ccc(F)cc1`, the activation is -0.183%.

On to `O=C(CNS(=O)(=O)c1ccccc1)N1CCN(C(=O)c2ccco2)CC1`, for which the activation was 0.056%.

In the case of `CCC(=O)Nc1ccc2c(c1)OC[C@H](C)N(CC1CCOCC1)C[C@@H](C)[C@@H](OC)CN(C)C2=O`, the activation is 0.195%.

For the compound `Cc1ccc(Nc2nc(Cl)c(C=O)s2)cc1`, the activation is 48.9% (active).

In the case of `Cc1coc2cc3oc(=O)c(CCC(=O)O)c(C)c3cc12`, the activation is 0.29%.

Regarding `CC1CC(=O)Nc2ccccc2N1C(=O)COc1ccc2cc(Br)ccc2c1` (stereo unspecified), the activation is 0.0775%.

For `CCOc1cnc(C(=O)NNC(=O)c2ccccc2Br)o1`, the activation was 180% (active).

In the case of `O=C(C[C@H]1CC[C@@H]2[C@H](COC[C@H](O)CN2CCC(F)(F)F)O1)NCC1CC1`, the activation was -0.0615%.

As for `C[C@H]1CN([C@@H](C)CO)C(=O)Cc2cc(NC(=O)Cn3cnnn3)ccc2O[C@H]1CN(C)Cc1ccc(C(=O)O)cc1`, the activation was -4.49%.

Turning to `COc1ccc(N2CCN(C(=O)CNC(=O)c3ccc(Br)o3)CC2)cc1`, the activation is -0.05%.

Take `C[C@@H]1CN([C@H](C)CO)C(=O)c2cccc(NS(C)(=O)=O)c2O[C@@H]1CN(C)C(=O)Nc1cccc2ccccc12`: the activation was 91.3% (active).

As to `COc1ccc(-c2ccccc2[C@H]2[C@@H](C#N)N(C(=O)C3CCC3)[C@@H]2CO)cc1`, the activation is -0.0965%.

Consider `COc1ccc(S(=O)(=O)N(C)CC(=O)NCCCN2CCOCC2)cc1Cl`, for which the activation is 0.0915%.

Consider `Cc1cc2nc(-c3ccc(F)cc3)c(Cc3ccsc3)n2c(C)c1Br`, for which the activation was 0.0835%.

With `O=C(CN1CCOCC1)NC[C@@H]1N[C@@H](CO)[C@@H]1c1ccc(-c2ccccc2)cc1`, the activation is 0.253%.

Regarding `C[C@H]1CN([C@@H](C)CO)C(=O)c2cccc(NC(=O)c3cnccn3)c2O[C@H]1CN(C)C(=O)Nc1ccccc1`, the activation was 0.886%.

For `O=C(NCCN1CCOCC1)c1ccc2c(c1)N(Cc1cccc(Cl)c1)C(=O)c1ccccc1S2(=O)=O`, the activation is 0.148%.

These data come from PubChem BioAssay AID686992 (Broad Institute, 2013).
